Measured values as given in ChEMBL document CHEMBL1641459, “Virtual screening and synthesis of quinazolines as novel JAK2 inhibitors” (Bioorg Med Chem, 2011).
Active and inactive are the calls of the source. No cut-off for these calls is given here.

Columns and labels:
[1] = molecular target: Tyrosine-protein kinase JAK2 (Homo sapiens) (UniProt O60674); test: Inhibition of recombinant JAK2 at 20 uM
HT-29 [2] = test: Cytotoxicity against human HT-29 cells after 48 hrs by MTT assay; assay type: functional, cell-based; details: HT-29, 48 h
HeLa = test: Cytotoxicity against human HeLa cells after 48 hrs by MTT assay; assay type: functional, cell-based
SK-OV-3 = test: Cytotoxicity against human SKOV3 cells after 48 hrs by MTT assay; assay type: functional, cell-based; details: SK-OV-3, 48 h
HT-29 [3] = test: Cytotoxicity against human HT-29 cells upto 25 uM after 48 hrs by MTT assay; assay type: functional, cell-based
Outline: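 MTT assay: cells seeded at 1 × 10⁵ cells/mL in RPMI-1640 with 10% FBS, compounds added after 24 h at various concentrations and exposed 48 h; MTT (5 mg/mL stock in PBS) added for 4 h, formazan dissolved in DMSO, absorbance read at 540 nm. Cells cultured in RPMI-1640, 10% FBS, 37 °C, 5% CO₂.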

HT-29 [4] = test: Induction of cell cycle arrest in human HT-29 cells assessed as increase accumulation at G2/M phase at 10 to 30 uM after 48 hrs by flow cytometry; assay type: functional, cell-based
Outline: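 HT-29 cells at 70–80% confluence treated at 10, 20 and 30 µM for 48 h, ethanol-fixed (70%, 1 h on ice), propidium iodide stained with RNase A, DNA content analysed by flow cytometry; three independent experiments, Student's t-test versus untreated control.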

[5] = molecular target: Tyrosine-protein kinase JAK2 (Homo sapiens) (UniProt O60674); test: Inhibition of IL-6-induced JAK2 phosphorylation in human HT-29 cells at 50 to 100 uM by Western blotting; assay type: cell-based
Outline: (§1)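 HT-29 cells treated with IL-6 for 0.5 h, then compound (10, 20 µM or 50, 100 µM); lysed in ice-cold Hepes/Triton X-100 buffer with protease/phosphatase inhibitors, 30–40 µg protein immunoblotted for JAK2 and p-JAK2, ECL detection, GAPDH control; densitometry as % of control, three independent experiments.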

[6] = molecular target: Tyrosine-protein kinase JAK2 (Homo sapiens) (UniProt O60674); test: Inhibition of IL-6-induced JAK2 phosphorylation in human HT-29 cells at 10 to 20 uM by Western blotting; assay type: cell-based; outline: as §1
HT-29 [7] = test: Induction of cell cycle arrest in human HT-29 cells assessed as decrease in accumulation at G1 phase at 5 to 20 uM after 24 hrs by flow cytometry; assay type: functional, cell-based
Outline: (§2)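 HT-29 cells grown to 70–80% confluence, treated at 5, 10 and 20 µM for 24 h, fixed in 70% ethanol 1 h on ice, stained with propidium iodide (50 µg/mL) plus RNase A for 30 min in the dark at room temperature, DNA content by flow cytometry; means of three independent experiments, Student's t-test.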

[8] = molecular target: Tyrosine-protein kinase JAK2 (Homo sapiens) (UniProt O60674); test: Inhibition of human JAK2-mediated IL6-induced Stat3-STAT3-dependent luciferase activity in human HT-29 cells at 5 to 20 uM by Western blotting; assay type: cell-based; details: in the assay text read “by luciferase reporter gene assay” for “by Western blotting”
Outline: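 HT-29 cells co-transfected with pSTAT3-Luc and phRL-TK; after 24 h serum-starved overnight, treated 1 h with compound at varying concentrations and stimulated with IL-6 (20 ng/mL); dual luciferase readout normalised to Renilla; three independent experiments, Student's t-test.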

HT-29 [9] = test: Induction of cell cycle arrest in human HT-29 cells assessed as increase accumulation at G2/M phase at 5 to 20 uM after 24 hrs by flow cytometry; assay type: functional, cell-based; outline: as §2
[10] = molecular target: Tyrosine-protein kinase JAK2 (Homo sapiens) (UniProt O60674); test: Inhibition of IL-6-induced JAK2 phosphorylation in human HT-29 cells by Western blotting; assay type: cell-based; outline: as §1
[11] = molecular target: Tyrosine-protein kinase JAK2 (Mus musculus) (UniProt Q62120); test: Inhibition of IL-6-induced JAK2 phosphorylation in mouse embryonic stem cells at 20 uM by Western blotting; assay type: cell-based
Sequence of Tyrosine-protein kinase JAK2 (Mus musculus) (Q62120 whole entry): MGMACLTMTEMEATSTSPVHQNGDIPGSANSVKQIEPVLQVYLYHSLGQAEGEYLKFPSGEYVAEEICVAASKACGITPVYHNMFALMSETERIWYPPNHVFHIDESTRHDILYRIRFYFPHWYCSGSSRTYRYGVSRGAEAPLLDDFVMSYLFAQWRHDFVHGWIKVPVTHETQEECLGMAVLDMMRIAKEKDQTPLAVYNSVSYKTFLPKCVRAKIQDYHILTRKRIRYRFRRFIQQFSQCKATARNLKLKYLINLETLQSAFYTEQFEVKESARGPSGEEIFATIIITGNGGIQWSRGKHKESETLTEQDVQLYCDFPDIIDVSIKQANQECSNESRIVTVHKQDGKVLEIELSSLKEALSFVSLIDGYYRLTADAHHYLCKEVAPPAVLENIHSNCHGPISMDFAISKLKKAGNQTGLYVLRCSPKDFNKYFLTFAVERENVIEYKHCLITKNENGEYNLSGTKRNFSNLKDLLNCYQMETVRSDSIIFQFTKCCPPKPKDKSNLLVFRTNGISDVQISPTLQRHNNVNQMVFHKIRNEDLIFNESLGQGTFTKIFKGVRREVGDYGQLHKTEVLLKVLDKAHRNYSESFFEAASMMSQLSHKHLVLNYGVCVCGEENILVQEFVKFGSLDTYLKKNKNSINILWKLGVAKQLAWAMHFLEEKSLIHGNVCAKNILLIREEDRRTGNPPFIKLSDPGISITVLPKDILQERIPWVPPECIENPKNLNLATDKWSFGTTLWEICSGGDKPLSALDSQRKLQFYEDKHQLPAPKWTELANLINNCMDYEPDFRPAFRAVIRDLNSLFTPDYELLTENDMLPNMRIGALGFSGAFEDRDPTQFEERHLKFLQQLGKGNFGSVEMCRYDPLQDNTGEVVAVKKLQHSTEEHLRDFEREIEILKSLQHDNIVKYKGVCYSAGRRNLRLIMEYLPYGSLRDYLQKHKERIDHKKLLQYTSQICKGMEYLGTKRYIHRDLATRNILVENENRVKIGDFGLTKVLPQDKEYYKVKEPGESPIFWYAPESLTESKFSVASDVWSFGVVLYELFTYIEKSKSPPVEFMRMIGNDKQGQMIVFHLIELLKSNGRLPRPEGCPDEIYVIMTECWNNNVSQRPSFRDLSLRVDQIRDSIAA
Outline: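 Mouse embryonic stem cells pretreated with IL-6, then exposed to compound; p-JAK2 level assessed by Western blotting.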

Sequence of Tyrosine-protein kinase JAK2 (Homo sapiens) (O60674 whole entry): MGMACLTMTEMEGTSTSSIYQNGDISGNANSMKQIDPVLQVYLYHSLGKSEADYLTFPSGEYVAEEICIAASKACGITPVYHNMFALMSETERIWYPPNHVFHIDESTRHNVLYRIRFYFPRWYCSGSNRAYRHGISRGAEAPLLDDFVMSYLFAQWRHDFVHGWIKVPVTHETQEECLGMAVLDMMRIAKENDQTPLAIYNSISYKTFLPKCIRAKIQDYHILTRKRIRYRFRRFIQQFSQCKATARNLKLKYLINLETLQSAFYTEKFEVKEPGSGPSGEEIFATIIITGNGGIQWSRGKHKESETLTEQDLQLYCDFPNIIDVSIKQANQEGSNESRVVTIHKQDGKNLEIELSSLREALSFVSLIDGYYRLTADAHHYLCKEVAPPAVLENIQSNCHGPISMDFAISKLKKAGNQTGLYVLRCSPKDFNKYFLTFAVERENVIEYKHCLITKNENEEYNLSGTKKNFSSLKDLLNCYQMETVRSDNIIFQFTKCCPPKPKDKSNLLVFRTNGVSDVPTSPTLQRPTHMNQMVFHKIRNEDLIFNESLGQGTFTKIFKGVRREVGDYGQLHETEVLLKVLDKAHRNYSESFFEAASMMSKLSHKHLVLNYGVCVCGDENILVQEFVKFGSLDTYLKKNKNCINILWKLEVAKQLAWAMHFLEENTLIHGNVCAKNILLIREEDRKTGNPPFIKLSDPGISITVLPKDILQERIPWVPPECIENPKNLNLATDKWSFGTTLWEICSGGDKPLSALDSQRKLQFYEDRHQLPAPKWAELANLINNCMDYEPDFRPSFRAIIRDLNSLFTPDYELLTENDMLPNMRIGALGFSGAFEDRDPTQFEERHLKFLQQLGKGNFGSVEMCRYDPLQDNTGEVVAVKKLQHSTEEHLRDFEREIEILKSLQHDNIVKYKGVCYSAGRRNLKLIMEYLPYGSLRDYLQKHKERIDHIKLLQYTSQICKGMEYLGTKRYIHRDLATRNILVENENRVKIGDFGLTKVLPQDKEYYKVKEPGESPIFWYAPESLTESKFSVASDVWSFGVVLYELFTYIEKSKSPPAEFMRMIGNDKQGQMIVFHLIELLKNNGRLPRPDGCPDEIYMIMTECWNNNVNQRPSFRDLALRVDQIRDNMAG

Compound	inhibition [1] [%]	IC50 (HT-29 [2]) [µM]	IC50 (HeLa) [µM]	IC50 (SK-OV-3) [µM]	further results
COc1cc2ncnc(Nc3nc4c(Cl)cccc4s3)c2cc1OC	14.4	> 100	> 100	> 100	–
COc1cc2ncnc(Nc3ccc(C)cc3)c2cc1OC	18.4	57.9	99.5	91.9	–
COc1cc2ncnc(Nc3ccc(Br)cc3)c2cc1OC	29.3	> 100	–	> 100	–
COc1cc2ncnc(NCCN3CCOCC3)c2cc1OC	29.5	> 100	> 100	> 100	–
COc1cc2ncnc(Nc3cccc(O)c3)c2cc1OC	23.8	59.7	43.9	37.5	–
COc1cc2ncnc(Nc3ccc(O)cc3)c2cc1OC	33.1	93	51.5	74.6	–
COc1cccc(Nc2ncnc3cc(OC)c(OC)cc23)c1	29.4	> 100	> 100	> 100	–
N#C/C(=C\c1ccc(O)c(O)c1)C(=O)NCc1ccccc1	55.1	78.5	> 100	–	Activity (HT-29 [3]): inactive; Activity (HT-29 [4]): Active; inhibition [5]: Active; inhibition [6]: inactive
COc1ccc(CCNc2ncnc3cc(OC)c(OC)cc23)cc1OC	25.3	> 100	> 100	> 100	–
COc1cc2ncnc(Nc3ccccc3C)c2cc1OC	10.6	> 100	> 100	> 100	–
COc1ccc(Nc2ncnc3cc(OC)c(OC)cc23)cc1	–	–	–	> 100	–
COc1cc2ncnc(Nc3cccc4ccccc34)c2cc1OC	43	7.65	8.02	16.7	Activity (HT-29 [7]): Active; inhibition [8]: Active; Activity (HT-29 [9]): Active; inhibition [10]: Dose-dependent effect
COc1cc2ncnc(NN3CCOCC3)c2cc1OC	44.4	> 100	> 100	> 100	inhibition [11]: Active
COCCNc1ncnc2cc(OC)c(OC)cc12	38	> 100	> 100	> 100	–
